Measurements published in ChEMBL document CHEMBL1147741, “Chroman/catechol hybrids: synthesis and evaluation of their activity against oxidative stress induced cellular damage” (J Med Chem, 2006).

Legend:
[1] = system: Radical scavenging activity; assay: Antioxidant potency assessed chemically; type: functional
Outline: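 TEAC determined by the Rice-Evans and Miller method, using 0.3 mM trolox solution with data normalized to 1.0 mM trolox.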

Jurkat = assay: Activity against hydrogen peroxide induced DNA damage in Jurkat T cells; type: functional, cell-based, Homo sapiens
Outline: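 Jurkat T cells (1.5 × 10⁵ per well, RPMI 1640 with 10% FCS) were preincubated 1 h at 37 °C, given compound 30 min before glucose oxidase (60 ng, about 11.8 µM H₂O₂/min), and exposed 10 min. Alkaline comet assay followed: lysis, unwinding at pH >13 for 40 min, electrophoresis at 1 V/cm for 30 min, Hoechst 33342 staining, visual scoring of 100 nucleoids. IC50 is the concentration halving strand breakage.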

HT-22 = assay: Inhibition of glutamate-induced oxytosis of mouse hippocampal HT22 cells; type: functional, cell-based
Outline: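 HT22 cells were plated at 4000 per well in phenol-red-free DMEM-HEPES with dextran-charcoal-treated FBS for 24 h. Serial compound dilutions were added with or without 5 mM glutamate for 24 h at 37 °C, and viability was read by MTT formazan conversion. EC50 is the concentration giving glutamate-exposed viability 50% of non-exposed cells; 3-7 independent experiments, mean ± SEM.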

[2] = Homo sapiens, Jurkat, read-out: IC50

Row | SMILES | Activity [1] | IC50 (Jurkat; [2]) | EC50 (HT-22) | IC50 (Jurkat; jurkat)
1 | Cc1c(C)c2c(c(C)c1O)CCC(C)(C(=O)NCCNCCNC(=O)/C=C/c1ccc(O)c(O)c1)O2 (stereo unspecified) | 6.33 µM | 50 µM | > 10000 nM | 
2 | COc1ccc(/C=C/c2c3c(c(C)c(C)c2OC)OC(C)(C)CC3)cc1OC |  |  | > 10000 nM | 
3 | COc1c(C)c(C)c2c(c1CNC(=O)/C=C/c1ccc(O)c(O)c1)CCC(C)(C)O2 | 3.8 µM | 1 µM | 2150 nM | 
4 | Cc1c(C)c2c(c(C)c1O)CCC(C)(C(=O)N1CCN(C(=O)/C=C/c3ccc(O)c(O)c3)CC1)O2 (stereo unspecified) | 6.55 µM | 50 µM | 1480 nM | 
5 | Cc1c(C)c2c(c(NC(=O)/C=C/c3ccc(O)c(O)c3)c1O)CCC(C)(C)O2 | 4.28 µM | 5 µM | 1230 nM | 
6 | Cc1c(C)c2c(c(CCc3ccc(O)c(O)c3)c1O)CCC(C)(C)O2 | 3.74 µM | 5 µM | 930 nM | 
7 | COc1ccc(C#Cc2c(O)c(C)c(C)c3c2CCC(C)(C)O3)cc1OC |  |  | > 10000 nM | 
8 | O=c1c(O)c(-c2ccc(O)c(O)c2)oc2cc(O)cc(O)c12 [QUERCETIN] | 4.3 µM | 5 µM | 2980 nM | 
9 | Cc1c(C)c2c(c(C)c1O)CCC(C)(CNC(=O)/C=C/c1ccc(O)c(O)c1)O2 (stereo unspecified) | 6.53 µM | 25 µM | 1140 nM | 
10 | COc1c(C)c(C)c2c(c1CCc1ccc(O)c(O)c1)CCC(C)(C)O2 | 1.6 µM | 10 µM | 1170 nM | 
11 | O=C(O)/C=C/c1ccc(O)c(O)c1 [CAFFEIC ACID] | 1.2 µM |  |  | Not Active
12 | COc1c(C)c(C)c2c(c1C)CCC(C)(C(=O)N1CCN(C(=O)/C=C/c3ccc(O)c(O)c3)CC1)O2 (stereo unspecified) | 6.12 µM | 50 µM | 2110 nM | 
13 | Cc1c(C)c2c(c(C)c1O)CCC(C)(C(=O)NCCNC(=O)/C=C/c1ccc(O)c(O)c1)O2 (stereo unspecified) | 6.5 µM | 75 µM | 7360 nM | 
14 | COc1c(C)c(C)c2c(c1NC(=O)/C=C/c1ccc(O)c(O)c1)CCC(C)(C)O2 | 6.53 µM | 20 µM | > 10000 nM | 
15 | COc1ccc(CCc2c3c(c(C)c(C)c2OC)OC(C)(C)CC3)cc1OC | 0.05 µM |  | 4590 nM | Not Active
16 | Cc1c(C)c2c(c3c1OC(c1ccc(O)c(O)c1)C3)CCC(C)(C)O2 (stereo unspecified) | 5.9 µM | 10 µM | 1000 nM | 
17 | Cc1c(C)c2c(c(C)c1O)CCC(C)(C(=O)O)O2 (stereo unspecified) [TROLOX] | 1 µM |  |  | Not Active
18 | COc1ccc(/C=C/C(=O)N2CCN(C(=O)C3(C)CCc4c(C)c(O)c(C)c(C)c4O3)CC2)cc1OC (stereo unspecified) | 1.26 µM |  | 650 nM | Not Active
19 | Cc1c(C)c2c(c(C)c1O)CCC(C)(C(=O)NCCN1CCN(C(=O)/C=C/c3ccc(O)c(O)c3)CC1)O2 (stereo unspecified) | 6.24 µM | 20 µM | 6350 nM | 
